# Legend:
# Mus musculus [1] = species on record: Mus musculus; test: Anticataleptic activity for reversing the reserpine-induced catalepsy in mice.; assay type: functional
# Outline: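 Male CD-1 mice fasted 18 h, given reserpine 5 mg/kg i.p. 4 h before oral compound (1% tragacanth, 10 mL/kg; 100, 30, 10 mg/kg; groups of five).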
# Mus musculus [2] = test: Anti-oxotremorine activity (anticholinergic property) and reduction of salivation in mice at a dose of 30 mg/kg.; assay type: functional
# Outline: (§1)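 Male CD-1 mice, food-deprived 18 h, with water ad libitum except during observation. Groups of 10 received oral treatment in 1% tragacanth at 10 mL/kg. Test agents were dosed at 100, 30 or 10 mg/kg; the reference standard or vehicle was given instead where used. Oxotremorine 0.4 mg/kg i.p. followed 30 min later. Tremor and salivation were each scored 0-3 at 10, 20 and 30 min, reported as mean score ± SEM.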
# [3] = Acute toxicity in mice (24 hours).; assay type: organism-based; details: mouse, in vivo
# Mus musculus [4] = test: Anti-oxotremorine activity (anticholinergic property) and reduction of tremor in mice at a dose of 30 mg/kg.; assay type: functional; outline: as §1
# Mus musculus [5] = test: Anti-oxotremorine activity (anticholinergic property) and reduction of salivation in mice at a dose of 10 mg/kg.; assay type: functional
# Outline: (§2)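 Male CD-1 mice, food withheld 18 h, water ad libitum except during observation. Compound in 1% tragacanth given orally (10 mL/kg) to groups of 10 at 100, 30 or 10 mg/kg. Oxotremorine 0.4 mg/kg i.p. 30 min later. Salivation and tremor each scored 0-3 at 10, 20 and 30 min after oxotremorine. Mean score ±SEM.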
# Mus musculus [6] = test: Anti-oxotremorine activity (anticholinergic property) and reduction of tremor in mice at a dose of 10 mg/kg.; assay type: functional; outline: as §2
# Mus musculus [7] = test: Anti-oxotremorine activity (anticholinergic property) and reduction of salivation in mice at a dose of 100 mg/kg.; assay type: functional; outline: as §2
# Mus musculus [8] = test: Anti-oxotremorine activity (anticholinergic property) and reduction of tremor in mice at a dose of 100 mg/kg.; assay type: functional; outline: as §2
# Mus musculus [9] = test: Anti-oxotremorine activity (anticholinergic property) and reduction of salivation in mice at a dose of 3 mg/kg.; assay type: functional
# Mus musculus [10] = test: Anti-oxotremorine activity (anticholinergic property) and reduction of tremor in mice at a dose of 3 mg/kg.; assay type: functional
SMILES,ED50 (Mus musculus [1]) [mg/kg],Mean score (Mus musculus [2]),LD50 at 24 h [3] [mg/kg],Mean score (Mus musculus [4]),Mean score (Mus musculus [5]),Mean score (Mus musculus [6]),Mean score (Mus musculus [7]),Mean score (Mus musculus [8]),Mean score (Mus musculus [9]),Mean score (Mus musculus [10])
CC12C3CC4C5C[C@H]([C@H](C53)[C@@H]1NCCc1ccccc1)[C@@H]42 (stereo not given in full),150,1.3,> 1000,1.3,–,–,–,–,–,–
CC12C3CC4C5C[C@H]([C@H](C53)[C@@H]1NCc1ccccc1)[C@@H]42 (stereo not given in full),34,1.5,> 1000,1.5,–,–,–,–,–,–
N[C@H]1[C@H]2C3C4C[C@H]2[C@H]2C4CC3C21c1ccccc1 (stereo not given in full),16,1.2,681,1.6,–,–,–,–,–,–
CCN[C@H]1[C@H]2C3C4C[C@H]2[C@H]2C4CC3C21c1ccccc1 (stereo not given in full),14,–,261,–,1,1.3,–,–,–,–
CCCCN[C@H]1[C@H]2C3C4C[C@H]2[C@H]2C4CC3C21C (stereo not given in full),15,–,150,–,1.2,1.2,–,–,–,–
NC12CC3CC(CC(C3)C1)C2 [AMANTADINE],17,–,–,–,–,–,1.1,1.7,–,–
CN1[C@@H]2CC[C@H]1C[C@@H](OC(=O)C(CO)c1ccccc1)C2 (stereo not given in full) [ATROPINE],–,–,–,–,–,–,–,–,0,0.5

# — ChEMBL document CHEMBL1125612, “Synthesis and biological activity of D3-trishomocubyl-4-amines” (J Med Chem, 1991)
